TRPN1 ag: activates the zebrafish TRPN1 channel. HEK293 zebrafish TRPN1-YFP, Fluo-8 calcium fluorescence; 100% = response to 87 µM carbachol. activation, % at 3 µM. 220,000 compounds, 0.18% hits. AID 1424;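 active = activation above its plate's cutoff, the mean activation of test wells on that plate plus 3 SD, cut at about 19% in these data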;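 also: 0% = DMSO alone and 100% = 87 µM carbachol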
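Assay system: Zebrafish TRPN1-YFP in HEK293 cells | Incubation: Dye loading 1 h at 37 °C, then 30 min room temperature | Measured by: Kinetic Fluo-8 fluorescence, ex 470-495, em 515-575 nm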
TAAR1 antagonist: human TAAR1 antagonism. Q96RJ0. CHO RD-HGA16 TAAR1, Fluo-8 calcium fluorescence, antagonist. 360,000 compounds, 1.5% hits. inhibition, % at 3 µM;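 active = inhibition above a per-plate cutoff, the mean inhibition of test compounds on that plate plus 3 SD, cut at about 49% in these data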;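 also: 0% = DMSO plus EC80 beta-PEA response and 100% = DMSO alone without agonist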
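System: RD-HGA16 CHO cells with stable hTAAR1 and Gα16 | Probe or stimulus: EC80 β-phenethylamine stimulus | Dosing: 3 µM, single point | Times: Dye loading 75 min at 37 °C, then 30 min room temperature | Measured by: Fluo-8 calcium-sensitive fluorescence | Read-out basis: % inhibition of agonist calcium response | Replicates: n of 1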
GPR7 antag: human neuropeptides B/W receptor 1 antagonism | P48145 | GPR7-expressing cells, fluorescence antagonist assay | inhibition, % at 4.4 µM | 290,000 compounds, 1.1% hits | AID 1861; in the data active = inhibition above about 16%, passing the limit was not always enough;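 also: cells stimulated with the agonist NPW; 0% = agonist with vehicle and 100% = vehicle without agonist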
Target sequence (P48145 whole entry, looked up): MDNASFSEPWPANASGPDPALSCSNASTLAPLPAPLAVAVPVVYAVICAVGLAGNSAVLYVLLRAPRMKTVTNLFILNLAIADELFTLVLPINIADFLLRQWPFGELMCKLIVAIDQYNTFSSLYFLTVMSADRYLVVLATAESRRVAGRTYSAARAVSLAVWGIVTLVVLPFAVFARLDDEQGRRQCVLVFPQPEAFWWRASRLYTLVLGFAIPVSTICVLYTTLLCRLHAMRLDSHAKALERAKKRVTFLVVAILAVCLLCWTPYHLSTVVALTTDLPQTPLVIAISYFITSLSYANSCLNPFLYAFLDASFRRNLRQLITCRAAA
TAAR1 agonist: human TAAR1 agonism; 360,000 compounds, 0.99% hits; activation, % at 3 µM; Q96RJ0; CHO RD-HGA16 TAAR1, Fluo-8 calcium fluorescence; vehicle wells 0%, saturating PEA agonist 100%;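 active = activation above the mean activation of all test compounds in the run plus 3 SD, cut at about 38% in these data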
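Assay system: CHO-derived RD-HGA16 cells with stable Gα16 and human TAAR1; timing: 17-24 h seeding, 75 min 37 °C dye, 30 min RT; read-out: % activation from peak over basal fluorescence ratio, DMSO-to-PEA scaled; measured by: kinetic Fluo-8 calcium fluorescence; benchmarks: low control DMSO, high control PEA (EC100); doses: 3 µM single concentration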
LANA-H2B inh: blocks KSHV LANA binding to histone H2A/H2B; Q9QR71; cell-free LANA-H2A/H2B peptide, fluorescence polarization; inhibition, % (no concentration beside the values); 320,000 compounds, 0.6% hits; in the data active = inhibition mostly above about 10%, no sharp cut-off; inactive = mostly below about 6.7%
TRPML3 agonist: activates the human TRPML3 channel; Q8TDD5; HEK293 TRPML3-YFP, Fluo-8 calcium fluorescence; 100% = the carbachol control signal; activation, % at 3 µM; 220,000 compounds, 0.29% hits;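 active = activation above its plate's cutoff, the mean activation of the plate's test wells plus 3 SD, cut at about 12% in these data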;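 also: 0% = DMSO only wells and 100% = carbachol wells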
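Test system – HEK293 line with stable expression of human TRPML3-YFP channel · Control set – carbachol 87 µM final as high control (100%), DMSO as low control (0%) · Signal – Fluo-8 calcium dye fluorescence, ex 470-495, em 515-575 nm · Incubation – 1-h 37 °C dye load, 5-s basal, 120-s post-compound reads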
An asterisk follows results filed as active; / = no result given. Hits are enriched below; roughly 3.4% of the tested compounds scored in any of these assays.

SMILES	TRPN1 ag	TAAR1 antagonist	GPR7 antag	TAAR1 agonist	LANA-H2B inh	TRPML3 agonist
CCOC(=O)N1CCN(C(=O)/C=C/c2ccc([N+](=O)[O-])cc2)CC1	1.6	9.4	-5.5	-1.2	-6.8	0.1
COc1cccc(CN2CCNC(=O)C2CC(=O)N(C)CCC2CCOCC2)c1OC (stereo not given)	/	-10.4	-7.0	1.0	-2.8	/
Nc1ncnc(N)c1NC(=O)c1ccccc1	/	-27.9	/	2.1	/	/
CCCn1c(SCC(=O)N2N=C3/C(=C/c4ccc(OC)cc4)CCCC3C2c2ccc(OC)cc2)n[nH]c1=O (stereo not given)	14.3	49.8*	19.7*	49.1*	0.8	6.2
COc1ccc(/C=C/C(=O)Nc2nnc(C(C)C)s2)cc1OC	0.8	-9.4	-11.6	3.2	19.7*	0.3
CCOc1ccccc1OCCCC(=O)Nc1ccc(Cl)c(S(=O)(=O)N2CCOCC2)c1	/	21.0	/	7.7	29.6*	/
Cc1ccccc1N(C(=O)Cc1cccs1)C(C(=O)NCC1CCCO1)c1cccnc1 (stereo not given)	2.3	3.9	3.8	3.1	-1.4	-0.2
Cc1cccc(OCC(=O)NCC(=O)N/N=C/c2c(C)[nH]c3ccccc23)c1	0.1	52.0*	-19.8	7.5	1.9	-0.1
CN(C)C(=O)N1CCN(C(=O)[C@H]2O[C@@H](n3ccc(N)nc3=O)[C@H](O)[C@@H]2O)CC1	/	1.1	/	1.9	/	/
COC(=O)[C@]12C[C@H](CC(=O)N3CCCCC3)C(=O)N(CCC3=CCCCC3)C1=C[C@H](C(C)(C)C)O[C@@H]2C	/	-43.9	/	-1.7	/	/
CCOc1ccccc1NC(=O)C1CCN(S(=O)(=O)c2ccc(OC)c(OC)c2)CC1	-2.2	-11.3	2.1	-0.6	-4.3	-0.3
Cc1cc(NC(=O)Nc2ccccc2F)ccc1Br	9.4	66.3*	1.7	13.8	-3.3	3.9
Cc1nn(-c2ccccc2)c(C)c1NC(=O)COC(=O)c1cccc(OC(F)F)c1	/	54.9*	/	14.8	3.0	/
Cc1cccc(NC(=S)NC(=O)CCc2ccccc2)c1C	-1.2	32.4	-5.0	12.6	-3.7	-0.1
CCC(CO)Oc1cc(NCc2ccc(C)cc2)c2ncn(C(C)C)c2c1 (stereo not given)	/	-5.4	/	5.7	-0.6	/
COc1ccc(CN(C)C(=O)C(Cc2ccccc2)NC(=O)c2ccccc2)c(OC)c1OC (stereo not given)	/	53.7*	/	10.3	/	/
O=C1NC(=O)C(CC(=O)N(Cc2ccco2)C2(C(=O)NC3CCCC3)CCCCC2)N1 (stereo not given)	2.5	1.2	10.9	3.9	1.3	1.3
O=C(O)CCc1ccc(-c2cccs2)n1CCC(=O)O	0.4	-4.4	2.5	3.0	1.7	-0.1
CN(C(=O)CN1C(=O)S/C(=C\c2ccccc2)C1=O)C1CCS(=O)(=O)C1 (stereo not given)	/	-31.5	10.2	6.2	1.9	/
O=[N+]([O-])c1ccccc1NCCOc1ccccc1	-1.7	11.7	-4.8	1.4	1.9	-0.6
CC(C)(CNC(=O)CCNC(=O)c1ccc(Br)cc1)N1CCOCC1	/	-30.1	/	1.6	-4.5	/
CC(=O)[C@]1(O)Cc2c(O)c3c(c(O)c2[C@@H](O[C@H]2C[C@H](N)[C@H](O)[C@H](C)O2)C1)C(=O)c1ccccc1C3=O	/	/	/	/	49.0*	/
O=C(Nc1ccc(S(=O)(=O)Nc2ccc(Cl)cc2)cc1)C1CCCO1 (stereo not given)	3.9	5.2	3.3	41.1*	2.9	3.3
Cc1ccc(S(=O)(=O)N2[C@@H](c3ccc(Cl)cc3)C(C(=O)O)=CC[C@H]2c2ccc(C(C)C)cc2)cc1	/	46.9	/	22.7	7.9	/
CCn1ncc(C2=NOC(C(=O)NCc3ccc(Cl)cc3)C2)c1C (stereo not given)	2.4	5.2	9.6	2.3	58.1*	0.9
OC(c1ccc(F)cc1)c1nc(-c2cc3ccccc3o2)cs1 (stereo not given)	/	75.2*	/	45.2*	/	/
CC1(c2ccc(OC(F)F)cc2)NC(=O)N(CC(=O)Nc2cccc(S(N)(=O)=O)c2)C1=O (stereo not given)	1.1	-11.8	-12.7	1.8	3.0	0.7
CCOC(=O)c1c(C)[nH]c(C(=O)COC(=O)c2ccc(N3CCCC3=O)cc2)c1C	0.4	-1.6	-6.8	4.9	-0.8	-0.1
COc1ccc(OCC(=O)Nc2cc(S(=O)(=O)N3CCCC3)ccc2Cl)cc1	/	61.4*	/	39.1*	/	/
